Compounds with a hit are over-represented: about 4.6% of the library has one in this group of screens.
TAAR1 antag – human TAAR1 antagonists, primary screen, Fluo-8 calcium fluorescence, CHO RD-HGA16 cells. antagonist. inhibition, % at 3 µM. 1.5% of 360,000 active;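 active = inhibition above a per-plate cutoff, the mean inhibition of test compounds on that plate plus 3 SD, cut at about 49% in these data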
Target sequence (Q96RJ0 whole entry, looked up): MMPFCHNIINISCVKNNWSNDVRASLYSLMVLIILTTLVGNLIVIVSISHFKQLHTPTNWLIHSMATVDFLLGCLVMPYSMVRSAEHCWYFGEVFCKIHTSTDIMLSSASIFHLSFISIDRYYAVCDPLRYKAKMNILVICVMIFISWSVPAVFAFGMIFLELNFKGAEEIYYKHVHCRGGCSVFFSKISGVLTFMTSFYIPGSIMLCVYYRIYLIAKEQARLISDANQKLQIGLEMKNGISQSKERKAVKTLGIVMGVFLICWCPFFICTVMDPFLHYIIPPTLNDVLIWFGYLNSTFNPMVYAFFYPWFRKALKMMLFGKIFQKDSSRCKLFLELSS
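System: RD-HGA16 CHO cells with stable hTAAR1 and Gα16 | Probe or stimulus: EC80 β-phenethylamine stimulus | Dosing: 3 µM, single point | Times: Dye loading 75 min at 37 °C, then 30 min room temperature | Measured by: Fluo-8 calcium-sensitive fluorescence | Read-out basis: % inhibition of agonist calcium response | Replicates: n of 1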
OX1R antag-1 – antagonists of human orexin 1 receptor (OX1R); 1.8% of 330,000 active; OX1R-expressing cells, FRET antagonist read-out; inhibition, % at 6.6 µM; AID 485270, 2010; in the data active = inhibition mostly above about 38%, no sharp cut-off; inactive = mostly below about 40%
Target sequence (O43613 whole entry, looked up): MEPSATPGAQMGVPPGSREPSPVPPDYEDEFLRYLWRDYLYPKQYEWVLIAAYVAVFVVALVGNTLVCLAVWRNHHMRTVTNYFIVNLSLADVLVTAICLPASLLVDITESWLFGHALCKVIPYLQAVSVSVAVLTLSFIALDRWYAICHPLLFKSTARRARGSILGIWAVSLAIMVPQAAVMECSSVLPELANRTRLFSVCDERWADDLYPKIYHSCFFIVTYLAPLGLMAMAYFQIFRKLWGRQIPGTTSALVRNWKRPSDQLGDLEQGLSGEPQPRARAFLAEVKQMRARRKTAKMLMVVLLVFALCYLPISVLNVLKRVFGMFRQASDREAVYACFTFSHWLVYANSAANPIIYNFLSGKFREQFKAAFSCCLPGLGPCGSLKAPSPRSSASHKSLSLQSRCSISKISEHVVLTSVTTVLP
GPR7 antag – GPR7 receptor antagonists, primary screen, cell-based, fluorescence, single concentration; Neuropeptides B/W receptor type 1 (Homo sapiens), P48145; inhibition, % at 4.4 µM; 1.1% of 290,000 active; AID 1861, 2009; GPR7-expressing cells, fluorescence antagonist assay; in the data active = inhibition above about 16%, passing the limit was not always enough;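 also: cells stimulated with the agonist NPW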
TAAR1 ag – human TAAR1 agonists, primary screen, Fluo-8 calcium fluorescence, CHO RD-HGA16 cells; 0.99% of 360,000 active; activation, % at 3 µM; Trace amine-associated receptor 1 (Homo sapiens), Q96RJ0; vehicle wells 0%, saturating PEA agonist 100%;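 active = activation above the mean activation of all test compounds in the run plus 3 SD, cut at about 38% in these data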
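test system = CHO RD-HGA16 cells carrying human TAAR1 plus Gα16 | schedule = 17-24 h seeding, 75 min 37 °C dye, 30 min RT | compound dosing = 3 µM single concentration | control set = DMSO and PEA EC100 | replicates = n 1 | signal = Fluo-8 fluorescence, 5 s baseline then 140 s kinetic read | measure = percent activation vs PEA EC100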
OX1R antag-2 – OX1R (HCRTR1) antagonists, primary screen, fluorescence, CHO/OX1R cells, Fluo-8 calcium, orexin A. 0.43% of 330,000 active. Orexin/Hypocretin receptor type 1 (Homo sapiens), O43613. inhibition, % at 5 µM. Fluo-8 calcium fluorescence;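 active = inhibition above its plate's threshold, mean inhibition of all tested compounds on the plate plus 3 SD, cut at about 37% in these data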
CHO parental Ca – ATP-evoked calcium signal inhibitors, parental CHO, primary screen, counter-screen for OX1R antagonist project, cell-based, fluorescence, Fluo-8 calcium dye | parental CHO-K1, ATP-induced calcium, Fluo-8 fluorescence | inhibition, % at 5.6 µM | 0.63% of 330,000 active | AID 463079, 2010;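 active = inhibition above that plate's mean sample inhibition plus 3 SD, cut at about 26% in these data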
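Assay system – parental CHO cells · Reagent – ATP stimulus · Detection – intracellular calcium via Fluo-8 no-wash fluorescent dye · Evaluation – percent inhibition of ATP-evoked calcium rise, normalized to controls · Controls – ATP wells versus no-ATP DMSO wells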
OX1R HTRF conf – OX1R (HCRTR1) antagonists, confirmation, cell-based, HTRF | shares compounds with OX1R antag-1 | OX1R-expressing cells, HTRF antagonist assay | inhibition, % at 6.6 µM | 49% of 1,800 active; in the data active = inhibition above about 55%;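 also: CHO cells expressing OX1R stimulated with orexin A at about EC80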
CHO-K1 HTRF cnt – signal inhibition in parental CHO-K1 cells, counter-screen for OX1R antagonist project, cell-based, HTRF | HTRF counterscreen | 48% of 1,800 active | shares compounds with OX1R antag-1 | inhibition, % at 6.6 µM; in the data active = inhibition above about 17%
nonsel antag count – nonselective antagonists in TAAR1 counter-screen cells, counter-screen for hTAAR1 antagonist project, cell-based, fluorescence, calcium. shares compounds with TAAR1 antag. counterscreen cell line, antagonist mode. inhibition, % at 3 µM. 77% of 2,400 active. AID 651780, 2012; in the data active = inhibition above about 22%;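 also: CHO-Ga16 host cells stimulated with ATP at an EC80 level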
TAAR1 antag conf – human TAAR1 antagonists, retest of hits, confirmation, cell-based, fluorescence; shares compounds with TAAR1 antag; 40% of 2,400 active; inhibition, % at 3 µM; TAAR1-expressing cells, fluorescence antagonist read-out; in the data active = inhibition above about 49%;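 also: CHO-Ga16 host cells challenged with agonist PEA near its EC80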
Ga16 ag counter-1 – calcium activation in Ga16-expressing cells, counter-screen for TAAR1 antagonist project, cell-based, fluorescence | activation, % at 3 µM | AID 651953, 2012 | shares compounds with TAAR1 antag | 18% of 2,400 active | agonist counterscreen; in the data active = activation above about 12%
TAAR1 ag counter – TAAR1 activation by candidate antagonists – cell-based, fluorescence, counter-screen for TAAR1 antagonist project | shares compounds with TAAR1 antag | AID 651955, 2012 | activation, % at 3 µM | 2% of 2,400 active | hTAAR1 cell line, agonist mode; in the data active = activation above about 37%;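 also: CHO cells stably expressing TAAR1 with calcium dye readout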
TAAR1 ag conf – human TAAR1 agonists, retest of hits, confirmation, Fluo-8 calcium fluorescence, CHO RD-HGA16 cells; 82% of 2,400 active; scaled: DMSO 0%, maximal phenethylamine 100%; shares compounds with TAAR1 ag; activation, % at 3 µM; AID 651783, 2012;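 active = activation above a cutoff set at the run's mean compound activation plus 3 SD, cut at about 39% in these data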
Ga16 ag counter-2 – nonselective calcium mobilization agonists, CHO-Ga16 cells, counter-screen for hTAAR1 agonist project, cell-based, fluorescence, CHO-Ga16 parental line; shares compounds with TAAR1 ag; 50% of 2,400 active; Fluo-8 calcium fluorescence; normalized to maximal ATP response, DMSO zero; activation, % at 3 µM;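 active = activation above the run cutoff, the mean activation over all tested wells plus 3 SD, cut at about 12% in these data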
TAAR1 desensitize – TAAR1 desensitization by agonist hits, confirmation, counter-screen for TAAR1 agonist project, cell-based, fluorescence, tachyphylaxis; shares compounds with TAAR1 ag; CHO RD-HGA16 hTAAR1, Fluo-8 calcium, beta-PEA response inhibition; inhibition, % at 3 µM; 46% of 2,400 active; AID 651951, 2012;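 active = inhibition above the run cutoff, the mean inhibition of all test compounds plus 3 SD, cut at about 49% in these data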;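 also: beta-PEA stimulus applied at its EC80; loss of beta-PEA calcium signal after compound pretreatment read as receptor desensitization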
Ga16 antag count – inhibition of ATP-evoked calcium response in CHO-Ga16 cells, counter-screen for TAAR1 agonist project, cell-based, fluorescence; shares compounds with TAAR1 ag; CHO-Ga16 ATP-induced calcium, Fluo-8 fluorescence; inhibition, % at 3 µM; 39% of 2,400 active; AID 651952, 2012;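 active = inhibition above the plate's mean compound inhibition plus 3 SD, computed per plate, cut at about 22% in these data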
Of the large screens only hits and unclear results are named; the others gave an inactive call (follow-up assays come after a bar, where shown).

CN1CCN(CC(=O)Nc2ccc([N+](=O)[O-])cc2C(=O)c2ccccc2)CC1	TAAR1 antag 104 | nonsel antag count inactive | TAAR1 antag conf inactive | Ga16 ag counter-1 inactive | TAAR1 ag counter inactive
O=C(c1cc2cc(Br)ccc2[nH]1)N1CCC2(CC1)OCCO2	none
CC1([N+](=O)[O-])COP(=O)(NCc2cccnc2)OC1 (centres undefined)	none (no result: OX1R antag-1, GPR7 antag, OX1R antag-2, CHO parental Ca)
O=P(Oc1ccccc1)(Oc1ccccc1)C(Nc1ccccc1)c1ccccc1 (centres undefined)	TAAR1 antag 88 | nonsel antag count 25 | TAAR1 antag conf 57 | Ga16 ag counter-1 inactive | TAAR1 ag counter inactive
CCC1C(c2cc(OC)c(OC)c(OC)c2)c2cc3c(cc2OC1N1CCCC1)OCO3 (centres undefined)	none (no result: OX1R antag-1, GPR7 antag, OX1R antag-2, CHO parental Ca)
COc1ccc(-n2nnnc2C(C2CC2)N2CCC(n3c(=O)[nH]c4ccccc43)CC2)cc1 (centres undefined)	TAAR1 antag 72 (no result: OX1R antag-1, GPR7 antag, OX1R antag-2, CHO parental Ca) | nonsel antag count inactive | TAAR1 antag conf 51 | Ga16 ag counter-1 inactive | TAAR1 ag counter inactive
CC(C)CC(=O)Nc1ccc(S(=O)(=O)N2CC3CC(C2)c2cccc(=O)n2C3)cc1 (centres undefined)	none (no result: GPR7 antag)
O=C(Nc1ccc(Cl)cc1)OC1CN2CCC1CC2 (centres undefined)	none
O=c1[nH]c2ccccc2n1C1CCN(Cc2ccc(-c3[nH]c4cc5ncnc5cc4nc3-c3ccccc3)cc2)CC1	TAAR1 antag 67 (no result: OX1R antag-1, GPR7 antag, OX1R antag-2, CHO parental Ca) | nonsel antag count inactive | TAAR1 antag conf inactive | Ga16 ag counter-1 inactive | TAAR1 ag counter inactive
Cc1cccc(C)c1-n1nnnc1C(c1cc2ccccc2o1)N1CCC(n2c(=O)[nH]c3ccccc32)CC1 (centres undefined)	none (no result: OX1R antag-1, GPR7 antag, OX1R antag-2, CHO parental Ca)
N#Cc1ccc(NC(=S)N2Cc3cc(Br)ccc3-n3nncc3C2)cc1	none (no result: OX1R antag-1, GPR7 antag, OX1R antag-2, CHO parental Ca)
COc1ccc(-n2nnnc2C(c2cccs2)N2CCC(n3c(=O)[nH]c4ccccc43)CC2)cc1 (centres undefined)	TAAR1 antag 71 (no result: OX1R antag-1, GPR7 antag, OX1R antag-2, CHO parental Ca) | nonsel antag count inactive | TAAR1 antag conf inactive | Ga16 ag counter-1 inactive | TAAR1 ag counter inactive
Cc1ccc(-n2c(O)c(C=Nc3ccc(S(=O)(=O)N(C)C)cc3)c(=O)[nH]c2=O)cc1	none
CCOC(=O)CC(SP1(=S)OCC2(CC=CCC2)CO1)C(=O)OCC (centres undefined)	TAAR1 antag 70 (no result: OX1R antag-1, GPR7 antag, OX1R antag-2, CHO parental Ca) | nonsel antag count 39 | TAAR1 antag conf 61 | Ga16 ag counter-1 inactive | TAAR1 ag counter inactive
O=c1[nH]c(O)c(N=Nc2cc(C(F)(F)F)ccc2Cl)c(=O)[nH]1	none
O=c1[nH]c2ccccc2n1C1CCN(C(c2cccs2)c2nnnn2-c2ccc3c(c2)OCCO3)CC1 (centres undefined)	TAAR1 antag 59 (no result: OX1R antag-1, GPR7 antag, OX1R antag-2, CHO parental Ca) | nonsel antag count inactive | TAAR1 antag conf inactive | Ga16 ag counter-1 inactive | TAAR1 ag counter inactive
O=c1[nH]c2ccccc2n1C1CCN(C(c2cc3ccccc3o2)c2nnnn2Cc2ccccc2)CC1 (centres undefined)	TAAR1 antag 62 (no result: OX1R antag-1, GPR7 antag, OX1R antag-2, CHO parental Ca) | nonsel antag count 28 | TAAR1 antag conf 53 | Ga16 ag counter-1 inactive | TAAR1 ag counter inactive
CN1C(=O)C(=Cc2ccc(N3CCCCCC3)o2)C(=O)N(C)C1=S	none
CC(C)C12CN3CCN(CC(C3)/C1=N\O)C2	TAAR1 antag 108 | nonsel antag count inactive | TAAR1 antag conf inactive | Ga16 ag counter-1 inactive | TAAR1 ag counter inactive
CCc1n[nH]c(CCN)n1	none
Nc1ccc2nonc2c1[N+](=O)[O-]	OX1R antag-1 83, TAAR1 ag 72 | OX1R HTRF conf inactive | CHO-K1 HTRF cnt 91 | TAAR1 ag conf inactive | Ga16 ag counter-2 25 | TAAR1 desensitize inactive | Ga16 antag count inactive
COC(=O)C1=C(c2ccc(OC)c(OC)c2)C[C@@H]2CC[C@H]1N2C(=O)N1CCCC1	none (no result: GPR7 antag)

Screening results deposited in PubChem BioAssay by The Scripps Research Institute Molecular Screening Center.
